The source of these data is ChEMBL document CHEMBL3774372, “Design, physico-chemical properties and biological evaluation of some new N-[(phenoxy)alkyl]- and N-{2-[2-(phenoxy)ethoxy]ethyl}aminoalkanols as anticonvulsant agents” (Bioorg Med Chem, 2016).

A word on the IC50: it is the concentration needed to halve the response being measured.

For data set [1], the system named is Mus musculus. Description: Anticonvulsant activity in mouse assessed as protection against 6 Hz psychomotor seizure at 50 mg/kg, ip after 1 hr. The data set is classed as functional, organism-based. Put shortly:
(§1)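 Suspension in 0.5% methylcellulose given ip to mice; corneal stimulation with 0.2 ms monopolar rectangular pulses at 6 Hz for 3 s from a constant current device, mice restrained then released to observation cage. Protected if normal exploratory behaviour resumed within 10 s of stimulation. Scored as protected/tested, 4 mice per group.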

Data set [2] has as its system Mus musculus. Briefly: Anticonvulsant activity in mouse assessed as protection against 6 Hz psychomotor seizure at 50 mg/kg, ip after 2 hrs. Format: functional, organism-based. In a few lines: as §1
Data set [3] deals with Mus musculus. Briefly: Anticonvulsant activity in mouse assessed as protection against 6 Hz psychomotor seizure at 50 mg/kg, ip after 4 hrs. Format: functional, organism-based. Put shortly:
as §1

Data set [4] relates to Mus musculus. Briefly: Neurotoxicity in mouse at 50 mg/kg, ip after 0.5 hrs by rotarod test. The data set is classed as toxicity, organism-based. The conditions noted are these: in vivo. In a few lines:
(§2)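 Mice were dosed ip with compound suspended in 0.5% methylcellulose. Rotarod: a 1 in. knurled rod turning at 6 rpm. Neurotoxicity was scored as failure to stay on the rod for at least 1 min in each of three trials. Results are given as the number of animals affected out of the number tested.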

Data set [5] concerns Mus musculus. Briefly: Neurotoxicity in mouse at 50 mg/kg, ip after 1 hr by rotarod test. Format: toxicity, organism-based. The conditions noted are these: in vivo. Put shortly:
as §2

Data set [6] has as its system Mus musculus. Description: Neurotoxicity in mouse at 50 mg/kg, ip after 2 hrs by rotarod test. Format: toxicity, organism-based. The note with it: in vivo. In a few lines: as §2
Data set [7] deals with Mus musculus. Briefly: Neurotoxicity in mouse at 50 mg/kg, ip after 4 hrs by rotarod test. The note with it: in vivo. Format: toxicity, organism-based. In a few lines:
as §2
In general terms: Falling from the rotarod earlier than controls is read as motor impairment.

The subject of data set [8] is Vibrio harveyi. Description: Mutagenicity in Vibrio harveyi BB7 assessed as number of colonies after 48 hrs (reference value: 13 to 14 no_unit). The data set is classed as ADME, organism-based. The conditions noted are these: in vivo. Put shortly: (§3)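 Vibrio harveyi mutagenicity test: test compound was added to exponentially growing cultures (A600 = 0.1, 30 °C) and grown to OD600 0.3–0.4. Then 5 × 10^6 cells were plated on BOSS agar with neomycin (final 100 µg/mL) and incubated 48 h at 30 °C. Neomycin-resistant colonies were counted. Triplicate; controls were water, DMSO and NQNO 40 ng/mL.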

Data set [9] deals with Vibrio harveyi. Description: Mutagenicity in Vibrio harveyi BB7X assessed as number of colonies after 48 hrs (reference value: 15 to 16 no_unit). The data set is classed as ADME, organism-based. The note with it: in vivo. Put shortly:
as §3

Data set [10] has as its system Vibrio harveyi. Briefly: Mutagenicity in Vibrio harveyi BB7M assessed as number of colonies after 48 hrs (reference value: 13 to 14 no_unit). Format: ADME, organism-based. The note with it: in vivo. In a few lines:
as §3

Data set [11] concerns Vibrio harveyi. Briefly: Mutagenicity in Vibrio harveyi BB7XM assessed as number of colonies after 48 hrs (reference value: 14 no_unit). The data set is classed as ADME, organism-based. The note with it: in vivo. In a few lines: as §3
Data set [12] has as its system Vibrio harveyi. Description: Antimutagenic activity against Vibrio harveyi BB7 assessed as inhibition of NQNO-induced mutagenicity after 48 hrs. The data set is classed as functional. In a few lines:
(§4)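 V. harveyi cultures grown exponentially to A600 0.1 at 30 °C, exposed to test compound for 15 min, then to NQNO, and grown on to A600 0.3–0.4. 5 × 10⁶ cells plated on BOSS agar with neomycin (100, final). Neomycin-resistant colonies counted after 48 h at 30 °C. Result given as % inhibition of NQNO mutagenicity; three independent repeats.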

The test system of data set [13] is Vibrio harveyi. Description: Antimutagenic activity against Vibrio harveyi BB7X assessed as inhibition of NQNO-induced mutagenicity after 48 hrs. The data set is classed as functional. In a few lines: as §4
The test system of data set [14] is Vibrio harveyi. Description: Antimutagenic activity against Vibrio harveyi BB7M assessed as inhibition of NQNO-induced mutagenicity after 48 hrs. Format: functional. In a few lines: as §4
The subject of data set [15] is Vibrio harveyi. Description: Antimutagenic activity against Vibrio harveyi BB7XM assessed as inhibition of NQNO-induced mutagenicity after 48 hrs. Format: functional. Put shortly: as §4
For data set [16], the system named is Mus musculus. Briefly: Anticonvulsant activity in mouse assessed as protection against 6 Hz psychomotor seizure at 100 mg/kg, ip after 1 hr. The data set is classed as functional, organism-based. Put shortly: as §1
The test system of data set [17] is Mus musculus. Description: Anticonvulsant activity in mouse assessed as protection against 6 Hz psychomotor seizure at 100 mg/kg, ip after 2 hrs. Format: functional, organism-based. Put shortly: as §1
Data set [18] has as its system Mus musculus. Description: Neurotoxicity in mouse at 100 mg/kg, ip after 2 hrs by rotarod test. The data set is classed as toxicity, organism-based. The conditions noted are these: in vivo. Put shortly:
as §2

For data set [19], the system named is Mus musculus. Description: Anticonvulsant activity in mouse assessed as protection against 6 Hz psychomotor seizure at 100 mg/kg, ip after 0.5 hrs. The data set is classed as functional, organism-based. In a few lines:
as §1

The test system of data set [20] is Mus musculus. Description: Anticonvulsant activity in mouse assessed as protection against 6 Hz psychomotor seizure at 100 mg/kg, ip after 4 hrs. Format: functional, organism-based. In a few lines:
as §1

Data set [21] relates to Mus musculus. Description: Neurotoxicity in mouse at 100 mg/kg, ip after 4 hrs by rotarod test. Format: toxicity, organism-based. The conditions noted are these: in vivo. In a few lines:
as §2

The nature of data set [22]: Displacement of [3H]D888 from rat cerebral cortex L-type calcium channel verapamil binding site. Format: tissue-based. Background: Displacement assays read how much labelled ligand stays bound in the presence of the test substance.
Data set [23] deals with 5-hydroxytryptamine receptor 2C (Homo sapiens, UniProt P28335). Description: Displacement of [3H][…] from human recombinant 5-HT2C receptor expressed in HEK293 cells. The data set is classed as cell-based.
5-hydroxytryptamine receptor 2C, sequence (P28335 whole entry): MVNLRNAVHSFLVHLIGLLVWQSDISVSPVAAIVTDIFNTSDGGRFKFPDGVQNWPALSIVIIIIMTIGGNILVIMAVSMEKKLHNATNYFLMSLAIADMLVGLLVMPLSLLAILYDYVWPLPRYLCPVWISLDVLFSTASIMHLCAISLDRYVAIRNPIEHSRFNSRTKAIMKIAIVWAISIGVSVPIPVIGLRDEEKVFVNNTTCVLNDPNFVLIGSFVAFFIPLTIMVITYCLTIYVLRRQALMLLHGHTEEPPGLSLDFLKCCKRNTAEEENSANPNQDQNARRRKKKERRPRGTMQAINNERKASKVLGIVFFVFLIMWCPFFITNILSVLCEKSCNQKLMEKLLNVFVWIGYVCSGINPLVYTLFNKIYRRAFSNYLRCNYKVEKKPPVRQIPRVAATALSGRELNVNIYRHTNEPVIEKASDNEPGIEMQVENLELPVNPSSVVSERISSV
For data set [24], the target named is 5-hydroxytryptamine receptor 2B (Homo sapiens, UniProt P41595). Briefly: Displacement of [125I](+/-)DOI from human recombinant 5-HT2B receptor expressed in CHO cells. Format: cell-based.
5-hydroxytryptamine receptor 2B, sequence (P41595 whole entry): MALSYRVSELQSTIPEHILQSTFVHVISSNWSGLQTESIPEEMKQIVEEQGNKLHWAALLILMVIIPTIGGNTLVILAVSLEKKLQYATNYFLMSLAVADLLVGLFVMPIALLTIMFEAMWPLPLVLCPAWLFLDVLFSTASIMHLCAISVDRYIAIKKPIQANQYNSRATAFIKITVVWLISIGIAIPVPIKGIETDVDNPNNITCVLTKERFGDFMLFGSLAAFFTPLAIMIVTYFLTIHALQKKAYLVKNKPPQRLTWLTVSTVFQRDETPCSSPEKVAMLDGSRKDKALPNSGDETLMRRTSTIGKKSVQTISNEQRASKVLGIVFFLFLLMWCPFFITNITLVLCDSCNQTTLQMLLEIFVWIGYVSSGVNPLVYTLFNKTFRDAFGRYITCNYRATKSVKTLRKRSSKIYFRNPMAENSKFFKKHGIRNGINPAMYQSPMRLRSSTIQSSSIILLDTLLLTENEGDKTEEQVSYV

Molecules are shown by their SMILES. Calls of active or inactive are those of the source. The calls are words filed in the database; no cut-off is given here.

`Cc1cc(C)c(OCCOCCN[C@@H]2CCCC[C@H]2O)c(C)c1` (racemic): the result with Mus musculus [1], in the data set on Mus musculus [2] and in the data set with Mus musculus [3] was inactive. Besides, the Activity result in the data set with Mus musculus [4] is reported as “Non-toxic”; in the data set on Mus musculus [5], “Non-toxic”; in the data set with Mus musculus [6] it was “Non-toxic”; in the data set on Mus musculus [7], “Non-toxic”; with Vibrio harveyi [8] it was 20; in the data set on Vibrio harveyi [9], 15. In addition, the Activity in the data set with Vibrio harveyi [10] came to 10; with Vibrio harveyi [11] it was 26. In addition, the “inhibition (INH)” value with Vibrio harveyi [12] is given as 62%; in the data set with Vibrio harveyi [13], 0%; in the data set on Vibrio harveyi [14], 27%; in the data set with Vibrio harveyi [15], 0%.

Take `Cc1ccc(OCCNC(C)CO)c(C)c1` (centres undefined): the outcome with Mus musculus [16], in the data set on Mus musculus [17], with Mus musculus [19] and in the data set on Mus musculus [20] was inactive. For the same molecule, the Activity result with Mus musculus [18] and in the data set with Mus musculus [21] was “Non-toxic” throughout.

Regarding `COc1ccc(CCN(C)CCCC(C#N)(c2cc(OC)c(OC)c(OC)c2)C(C)C)cc1OC` (centres undefined) [GALLOPAMIL], the IC50 in data set [22] stood at 15 nM.

On to `COc1cc(OC)c(C(=O)CCCCN2CCC3(CC2)NC(=O)NC3=O)cc1NS(=O)(=O)c1ccc(C(F)(F)F)cc1` [RS-102,221], for which, in [23], the IC50 is 1.5 nM.

With `COc1cc(CC(C)N)c(OC)cc1I` (racemic), the IC50 in data set [24] stood at 2.5 nM.
